# HSF1 inhib = HSF1 inhibition; NIH3T3-HGL HSE-luciferase, MG132-induced, luminescence 8 h; active compounds read low; activity change, negative = inhibition, % at 7.5 µM (by protocol); hit rate 0.77% among 300,000; AID 2098;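 active = more than half of replicate wells show activity change below -50%, luminescence cut by over half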;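 also: luciferase reports HSF-1 transcriptional activity via heat shock element; 0% = median of DMSO wells and -100% = zero luminescence signal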
# CHT inh = inhibits the human high affinity choline transporter. CHT-expressing cells, membrane potential dye, choline response; active compounds read low. B-score at 10 µM. hit rate 0.86% among 310,000;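 active = B-score over 3 SD under the library average, and starting fluorescence ratio not unusually high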;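 also: choline stimulus applied at its EC90 after an EC20 pre-addition; B-score computed on integrated fluorescence ratio after choline addition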
# PHOSPHO1 inh = blocks human PHOSPHO1 phosphatase activity; hit rate 1.1% among 290,000; recombinant PHOSPHO1, absorbance phosphatase assay; inhibition, % at 13.3 µM; AID 1565; Q8TCT1; in the data active = inhibition above about 60%
# Target sequence (Q8TCT1 whole entry, looked up): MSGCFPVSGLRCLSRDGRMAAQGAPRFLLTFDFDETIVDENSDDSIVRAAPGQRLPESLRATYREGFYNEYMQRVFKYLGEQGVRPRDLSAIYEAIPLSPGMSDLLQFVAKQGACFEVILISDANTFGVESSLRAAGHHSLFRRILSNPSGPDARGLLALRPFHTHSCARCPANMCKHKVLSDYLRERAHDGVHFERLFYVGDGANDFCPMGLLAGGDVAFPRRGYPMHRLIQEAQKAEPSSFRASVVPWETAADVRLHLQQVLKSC
# Hep lipid drop = hepatic lipid droplet formation modulation | AML12 mouse hepatocytes, oleate lipid droplets, BODIPY imaging | inhibition, % at 6.5 µM | hit rate 0.4% among 240,000;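 active = lipid droplet intensity inhibited by at least 50%, with more than 500 cells counted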
#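 Assay system: AML12 mouse liver cells | Compound dosing: One dose, 6.5 µM compound | Read-out basis: Droplet intensity reduction, % inhibition | Measured by: Fluorescence imaging, 20x objective, two fields per well | Schedule: Overnight treatment with compound plus oleate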
# CHT allo act = human CHT allosteric activation; B-score at 10 µM; Q9GZV3; CHT-expressing cells, membrane potential dye, choline EC20; active compounds read high; LV-AA mutant CHT in HEK293 cells; hit rate 0.49% among 310,000;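 active = initial fluorescence not abnormally high and integrated response B-score, plate-corrected, over 3 SD above library mean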
# HSF1 activator = increases HSF-1 driven luciferase reporter signal. NIH3T3-HGL HSF-1 luciferase reporter, MG132, 8 h; 100% = twice DMSO control signal. activation, % at 9 µM. hit rate 1.7% among 300,000;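 active = mean replicate activation of at least 50% with a set share of replicates each reaching 50%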;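 also: 0% = median of the neutral control wells and 100% = twice that signal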
# CHT block conf = confirmation of human choline transporter CHT inhibitors; shares compounds with CHT inh; CHT-expressing cells, choline membrane potential dye; LV-to-AA substituted CHT, HEK293 cells; AID 493221; hit rate 70% among 2,400; CHT activity remaining % of control (active compounds read low), % at 10 µM;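 active = choline transporter activity left, mean of duplicates at 10 µM, below buffer-only control mean minus 3 SD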;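 also: depolarization triggered by choline at its EC90 following an EC20 pre-addition; 0% = hemicholinium-3 full block and 100% = buffer-only control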
# HEK293 CHT ctr = CHT inhibitor counter-screen hit in parental HEK293 cells | shares compounds with CHT inh | membrane potential ratio readout (active if shifted either direction beyond buffer ±3SD; no single direction) at 10 µM | hit rate 4% among 2,400 | membrane potential dye, choline response; active = decrease or increase beyond buffer ±3SD;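 also: parental cells lack the transporter so any hit is non-specific; ratio is peak minus trough fluorescence over baseline after EC90 choline challenge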
# Active calls of the source: *; i = inactive; · = no result shown. Shown are actives, neighbours in structure and some others; about 4.9% of the full set was active somewhere.
SMILES,HSF1 inhib,CHT inh,PHOSPHO1 inh,Hep lipid drop,CHT allo act,HSF1 activator,CHT block conf,HEK293 CHT ctr
Cc1ccc(S(=O)(=O)Cc2cn3cccnc3n2)cc1,-4,·,20,·,·,-1,·,·
COc1ccc(C(=O)Nc2nc3nccc(-c4ccccc4)n3n2)cc1,-6,-6.4*,-12,39,i,-20,i,i
CC1/C(=N/O)CC(c2ccco2)NC1c1ccco1 (configuration not stated),4,i,-8,-18,i,31,·,·
Cc1ccc(C(C#N)c2ccc(Cl)nn2)cc1 (configuration not stated),5,i,-20,·,i,20,·,·
O=C(NCC(=O)N(c1ccc(F)cc1)C(C(=O)NC1CCCC1)c1cccnc1)c1cccs1 (configuration not stated),5,i,45,4,i,-6,·,·
O=C(CCc1ccccc1)NNC(=S)NC(=O)c1ccc(Cl)cc1,6,-5.7*,95*,0,i,17,70%*,i
CC(C)(C)n1ncc2c(=O)n(CC(=O)OCc3ccccc3)cnc21,-73*,-6.7*,-3,·,i,-74,i,i
Cc1ccc2nc(SCC(=O)Nc3cccc(S(N)(=O)=O)c3)[nH]c2c1,-2,i,-25,-1,i,-6,·,·
CCOC(=O)c1ccc(NS(=O)(=O)c2ccc3c(c2)NC(=O)CCS3)cc1,-5,-5.1*,44,-3,i,1,64%*,i
CCOc1c(Cl)cc(/C=C/C(=O)N(CC)CC(=O)NCc2cccs2)cc1OC,3,-7.6*,·,·,i,-3,i,i
CCCCN(CCCC)CCCNC(=O)C12CN(Cc3ccccc3)CC1C(c1cccc([N+](=O)[O-])c1)=NO2 (configuration not stated),5,-11*,-8,-22,i,-4,15%*,i
CCCCCc1cc(=O)oc2c(C(CCN3CCCCC3)c3cc(OC)c(OC)c(OC)c3)c(OC)cc(OC)c12 (configuration not stated),-1,-6.1*,13,22,i,-14,51%*,i
Cc1ccc(C(=O)N/C(=C/c2ccco2)C(=O)Nc2cccc(C)c2)cc1,1,-5.7*,-11,1,i,10,62%*,i
Cc1cc(C)nc(SCc2cc(=O)c(OC(=O)c3cc([N+](=O)[O-])ccc3Cl)co2)n1,-4,-7.4*,-6,9,i,-11,28%*,i
CCCCn1c(N)c(N(CC)C(=O)C(c2ccccc2)c2ccccc2)c(=O)[nH]c1=O,4,i,15,1,i,19,·,·
CCn1cc(C(=O)NCCc2ccc(Cl)cc2)c(=O)c2cc(S(=O)(=O)N(C)C)ccc21,12,·,-12,0,·,23,·,·
O=C1C[C@H]2[C@H](CO)[C@@H](OC(=O)c3ccc(-c4ccccc4)cc3)C[C@H]2O1,20,-5.8*,15,0,i,35,64%*,i
Nc1cc(-c2ccccc2)nn1Cc1ccccc1,-12,i,-11,0,i,2,·,·
COc1ccc(/C=C/C(=O)OCC(=O)Nc2ccc(N3CCOCC3)cc2)cc1OC,1,-5*,34,9,i,12,i,i
CC(/C=C1\SC(=S)N(NC(=O)c2ccncc2)C1=O)=C\c1ccccc1,-5,-6.5*,20,10,i,5,15%*,i
CCOC(=O)c1oc2ccccc2c1NC(=O)COc1ccc(F)cc1,5,i,26,·,i,9,·,·
CCCCCOc1ccc(CSc2ncn[nH]2)cc1,26,i,-13,31,i,42,·,·
Cc1cc(C)nc(N2C(=O)CC(Cc3ccc(Cl)cc3)C2=O)n1 (configuration not stated),-2,i,28,25,i,7,·,·
